In ChEMBL document CHEMBL2146477, “Antimicrobial Activity of Adenine-Based Inhibitors of NAD(+)-Dependent DNA Ligase” (ACS Med Chem Lett, 2012):
pIC50: −log10 of the molar value. Converted amounts (≈) assume the structure as drawn.

Experiments:
[1] = tested on: Haemophilus influenzae; assay: Antibacterial activity against Haemophilus influenzae HIN102 overexpressing LigA by NCCLS broth microdilution method; format: functional
Method in brief: (§1)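 MIC measured on the LigA-overexpressing strain, in duplicate on different days. The reported MIC is the geometric mean of the two. The maximum test concentration was 64 μg/mL.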

[2] = Inhibition of NAD-dependent LigA in AcrABTolC deficient Haemophilus influenzae HIN101 after 20 mins by FRET assay
Method in brief: (§2)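 LigA enzyme assay with NAD+ at a low multiple of its Km (around 1–10 μM). Percent inhibition was measured at 2-fold serial dilutions of compound, and IC50 was interpolated. The reported value is the geometric mean of at least 2 determinations.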

[3] = tested on: Haemophilus influenzae; assay: Ratio of MIC for AcrABTolC deficient Haemophilus influenzae HIN101 to MIC for Haemophilus influenzae HIN102 overexpressing LigA; format: functional
Method in brief: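 MICs for parental HIN101 and isogenic LigA-overexpressing HIN102 were each run in duplicate on different days, up to 64 μg/mL, using geometric-mean values. A difference of at least 4-fold on both occasions was taken to mean the LigA mode of action in the parental strain.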

[4] = tested on: Streptococcus pneumoniae; assay: Antibacterial activity against Streptococcus pneumoniae SPN100 by NCCLS broth microdilution method; format: functional
[5] = tested on: Haemophilus influenzae; assay: Antibacterial activity against AcrABTolC deficient Haemophilus influenzae HIN101 by NCCLS broth microdilution method; format: functional
[6] = Inhibition of NAD-dependent LigA in Streptococcus pneumoniae SPN100 after 20 mins by FRET assay; method in brief: as §2
[7] = tested on: Streptococcus pneumoniae; assay: Ratio of MIC for Streptococcus pneumoniae SPN102 to MIC for Streptococcus pneumoniae SPN100
[8] = tested on: Streptococcus pneumoniae; assay: Antibacterial activity against Streptococcus pneumoniae SPN102 overexpressing LigA by NCCLS broth microdilution method; format: functional; method in brief: as §1

| Compound | MIC [1] [µg/mL] | pIC50 [2] | Ratio [3] | MIC [4] [µg/mL] | MIC [5] [µg/mL] | pIC50 [6] | Ratio [7] | MIC [8] [µg/mL] |
| --- | --- | --- | --- | --- | --- | --- | --- | --- |
| Nc1nc(OC2CCC3CCCCC3C2)nc2c1ncn2C1CCCO1 (stereo not given) | 8 (≈ 22.4 µM) | 6.07 | 16 | 2 (≈ 5.6 µM) | 8 (≈ 22.4 µM) | 7.22 |  |  |
| C[C@H]1O[C@@H](n2cnc3c(N)nc(OC4CCC5CCCCC5C4)nc32)[C@H](O)[C@@H]1O (stereo not given in full) | 32 (≈ 79.3 µM) | 6.59 | 16 | 0.5 (≈ 1.24 µM) | 8 (≈ 19.8 µM) | 7.40 |  |  |
| C[C@H]1O[C@@H](n2cnc3c(N)nc(OCC45CC6CC(CC(C6)C4)C5)nc32)[C@H](O)[C@@H]1O |  | 5.77 |  | 2 (≈ 4.81 µM) | 32 (≈ 77 µM) | 6.70 |  |  |
| Nc1nc(OC2CCC3CCCCC3C2)nc2c1ncn2[C@@H]1O[C@H](CO)[C@@H](O)[C@H]1O (stereo not given in full) |  | 6.40 |  | 1 (≈ 2.38 µM) | 16 (≈ 38.1 µM) | 7.10 |  |  |
| C[C@H]1O[C@@H](n2cnc3c(N)nc(OC4CCCC4)nc32)[C@H](O)[C@@H]1Oc1ccccc1 |  | 5.89 |  | 2 (≈ 4.86 µM) | 64 (≈ 156 µM) | 7.30 |  |  |
| Nc1nc(OC2CCCC2)nc2c1ncn2[C@@H]1O[C@H](CO)[C@@H](F)[C@H]1O | > 64 | 6.52 | 16 | 4 (≈ 11.3 µM) | 8 (≈ 22.6 µM) | 7.00 | 64 | > 64 |
| C[C@H]1O[C@@H](n2cnc3c(N)nc(OC4CCCC4)nc32)[C@H](O)[C@@H]1CC1CCCCC1 |  |  |  | 16 (≈ 38.5 µM) |  | 6.52 | 64 | 16 (≈ 38.5 µM) |
| Nc1nc(OC2CCC3CCCC3C2)nc2c1ncn2C1CCCO1 (stereo not given) |  |  |  | 4 (≈ 11.6 µM) |  | 6.70 | 64 | 32 (≈ 93.2 µM) |
